From ChEMBL document CHEMBL1649151, “Urinary bactericidal activity of Doripenem versus that of levofloxacin in patients with complicated urinary tract infections or pyelonephritis” (Antimicrob Agents Chemother, 2009)
Converted amounts (≈) assume the structure as drawn.

Columns and labels:
Escherichia coli [1] = assay: Antimicrobial activity against Escherichia coli 2062717 B-P isolated from patient with pyelonephritis by Etest; assay type: functional
Escherichia coli [2] = assay: Antimicrobial activity against Escherichia coli 1889646 B-F isolated from patient with pyelonephritis by Etest; assay type: functional
[3] = Drug excretion in pyelonephritis patient urine at 500 mg/kg, iv administered every 8 hrs; assay type: ADME, organism-based; parameters: dose 500 mg/kg, route intravenous; conditions: human, read-out: Activity
Escherichia coli [4] = assay: Antimicrobial activity against Escherichia coli 1949820 B-N isolated from patient with pyelonephritis assessed as >3-log reduction in urinary bacterial titer after 20 hrs; assay type: functional, Urine
Method in brief: (§1)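 Urine was collected on day 3 of i.v. therapy (steady state) over 4-h intervals from infusion start (0–4 to 20–24 h), stored at –80°C and sterile filtered. It was serially diluted twofold (1:0 up to 1:131,072) in the patient's own pre-dose drug-free urine. Microdilution used a final inoculum of 1.0 x 10^6 to 9.5 x 10^6 CFU/ml, incubated 18 h at 37°C in air. 10 µl was subcultured onto 5% blood Columbia agar for 24 h at 37°C. The bactericidal endpoint was >99.9% (>3-log) kill, reported as a reciprocal titer.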

Staphylococcus aureus [5] = assay: Antimicrobial activity against Staphylococcus aureus 1134684 isolated from patient with pyelonephritis assessed as >3-log reduction in urinary bacterial titer after 12 hrs; assay type: functional, Urine
Method in brief: (§2)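 Patient urine was collected on day 3 of i.v. therapy (steady state) over 4-h intervals after infusion start, stored at –80°C, and sterile filtered. It was twofold serially diluted (1:0 to 1:131,072) in the patient's own pre-dose drug-free urine, inoculated to 1.0 x 10^6–9.5 x 10^6 CFU/ml, and incubated for 18 h at 37°C. Subcultures were grown on blood agar for 24 h. The UBT is the reciprocal of the highest dilution giving >99.9% kill.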

Pseudomonas aeruginosa [6] = assay: Antimicrobial activity against Pseudomonas aeruginosa 1134642 isolated from patient with pyelonephritis assessed as >3-log reduction in urinary bacterial titer after 8 hrs; assay type: functional, Urine; method in brief: as §2
Enterococcus faecalis [7] = assay: Antimicrobial activity against Enterococcus faecalis 1780065 B-B isolated from patient with pyelonephritis assessed as >3-log reduction in urinary bacterial titer after 16 hrs; assay type: functional, Urine
Method in brief: (§3)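 Urine was collected before dosing and on day 3 of i.v. therapy (steady state), in 4-h intervals from infusion start (0–4 to 20–24 h), stored at −80°C and sterile filtered. It was serially diluted twofold (1:0 to 1:131,072) in the patient's drug-free pre-dose urine. Microdilution used an inoculum of 1.0 x 10^6–9.5 x 10^6 CFU/ml, incubated 18 h at 37°C, then subcultured 24 h on blood agar. The endpoint was >99.9% kill, reported as reciprocal titer.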

Pseudomonas aeruginosa [8] = assay: Antimicrobial activity against Pseudomonas aeruginosa ATCC 27853 isolated from patient with pyelonephritis assessed as >3-log reduction in urinary bacterial titer after 8 hrs; assay type: functional, Urine; method in brief: as §2
Staphylococcus aureus [9] = assay: Antimicrobial activity against Staphylococcus aureus 1134684 isolated from patient with pyelonephritis assessed as >3-log reduction in urinary bacterial titer after 4 hrs; assay type: functional, Urine; method in brief: as §2
Pseudomonas aeruginosa [10] = assay: Antimicrobial activity against Pseudomonas aeruginosa 1134642 isolated from patient with pyelonephritis assessed as >3-log reduction in urinary bacterial titer after 24 hrs; assay type: functional, Urine; method in brief: as §2
[11] = system: Staphylococcus epidermidis; assay: Antimicrobial activity against Staphylococcus epidermidis 1949822 B-J isolated from patient with pyelonephritis by Etest; assay type: functional
Proteus mirabilis [12] = assay: Antimicrobial activity against Proteus mirabilis 1134841 isolated from patient with pyelonephritis assessed as >3-log reduction in urinary bacterial titer after 16 hrs; assay type: functional, Urine; method in brief: as §2
Pseudomonas aeruginosa [13] = assay: Antimicrobial activity against Pseudomonas aeruginosa […] assessed as >3-log reduction in urinary bacterial titer after 16 hrs; assay type: functional, Urine; method in brief: as §2
Enterococcus faecalis [14] = assay: Antimicrobial activity against Enterococcus faecalis 1780065 B-B isolated from patient with pyelonephritis assessed as >3-log reduction in urinary bacterial titer after 24 hrs; assay type: functional, Urine; method in brief: as §3
Staphylococcus aureus [15] = assay: Antimicrobial activity against Staphylococcus aureus 1134684 isolated from patient with pyelonephritis assessed as >3-log reduction in urinary bacterial titer after 20 hrs; assay type: functional, Urine; method in brief: as §2
Pseudomonas aeruginosa [16] = assay: Antimicrobial activity against Pseudomonas aeruginosa 1134642 isolated from patient with pyelonephritis assessed as >3-log reduction in urinary bacterial titer after 12 hrs; assay type: functional, Urine; method in brief: as §2
Escherichia coli [17] = assay: Antimicrobial activity against Escherichia coli 1949820 B-N isolated from patient with pyelonephritis assessed as >3-log reduction in urinary bacterial titer after 24 hrs; assay type: functional, Urine; method in brief: as §1
Escherichia coli [18] = assay: Antimicrobial activity against Escherichia coli 1949821 B-M isolated from patient with pyelonephritis assessed as >3-log reduction in urinary bacterial titer after 4 hrs; assay type: functional, Urine; method in brief: as §1
Enterococcus faecalis [19] = assay: Antimicrobial activity against Enterococcus faecalis 1780065 B-B isolated from patient with pyelonephritis assessed as >3-log reduction in urinary bacterial titer after 8 hrs; assay type: functional, Urine; method in brief: as §3
Enterococcus faecalis [20] = assay: Antimicrobial activity against Enterococcus faecalis 1780065 B-B isolated from patient with pyelonephritis assessed as >3-log reduction in urinary bacterial titer after 12 hrs; assay type: functional, Urine; method in brief: as §3
Enterococcus faecalis [21] = assay: Antimicrobial activity against Enterococcus faecalis 1780065 B-B isolated from patient with pyelonephritis assessed as >3-log reduction in urinary bacterial titer after 4 hrs; assay type: functional, Urine; method in brief: as §3
Escherichia coli [22] = assay: Antimicrobial activity against Escherichia coli 1949821 B-M isolated from patient with pyelonephritis assessed as >3-log reduction in urinary bacterial titer after 20 hrs; assay type: functional, Urine; method in brief: as §1
Escherichia coli [23] = assay: Antimicrobial activity against Escherichia coli 1949820 B-N isolated from patient with pyelonephritis by Etest; assay type: functional
Escherichia coli [24] = assay: Antimicrobial activity against Escherichia coli 1949821 B-M isolated from patient with pyelonephritis assessed as >3-log reduction in urinary bacterial titer after 12 hrs; assay type: functional, Urine; method in brief: as §1
Pseudomonas aeruginosa [25] = assay: Antimicrobial activity against Pseudomonas aeruginosa […] assessed as >3-log reduction in urinary bacterial titer after 20 hrs; assay type: functional, Urine; method in brief: as §2
Escherichia coli [26] = assay: Antimicrobial activity against Escherichia coli 1949821 B-M isolated from patient with pyelonephritis by Etest; assay type: functional
Staphylococcus aureus [27] = assay: Antimicrobial activity against Staphylococcus aureus 1134684 isolated from patient with pyelonephritis by Etest; assay type: functional
Pseudomonas aeruginosa [28] = assay: Antimicrobial activity against Pseudomonas aeruginosa 1134642 isolated from patient with pyelonephritis assessed as >3-log reduction in urinary bacterial titer after 20 hrs; assay type: functional, Urine; method in brief: as §2
Pseudomonas aeruginosa [29] = assay: Antimicrobial activity against Pseudomonas aeruginosa 1134642 isolated from patient with pyelonephritis assessed as >3-log reduction in urinary bacterial titer after 4 hrs; assay type: functional, Urine; method in brief: as §2
Proteus mirabilis [30] = assay: Antimicrobial activity against Proteus mirabilis 1134841 isolated from patient with pyelonephritis assessed as >3-log reduction in urinary bacterial titer after 20 hrs; assay type: functional, Urine; method in brief: as §2
[31] = Drug excretion in pyelonephritis patient urine at 250 mg/kg, iv administered every 24 hrs; assay type: ADME, organism-based; parameters: dose 250 mg/kg, route intravenous; conditions: human, read-out: Activity
Proteus mirabilis [32] = assay: Antimicrobial activity against Proteus mirabilis 1134841 isolated from patient with pyelonephritis by Etest; assay type: functional
Escherichia coli [33] = assay: Antimicrobial activity against Escherichia coli 1135121 isolated from patient with pyelonephritis by Etest; assay type: functional
Staphylococcus aureus [34] = assay: Antimicrobial activity against Staphylococcus aureus 1134684 isolated from patient with pyelonephritis assessed as >3-log reduction in urinary bacterial titer after 24 hrs; assay type: functional, Urine; method in brief: as §2
Pseudomonas aeruginosa [35] = assay: Antimicrobial activity against Pseudomonas aeruginosa […] assessed as >3-log reduction in urinary bacterial titer after 24 hrs; assay type: functional, Urine; method in brief: as §2
Staphylococcus aureus [36] = assay: Antimicrobial activity against Staphylococcus aureus 1134684 isolated from patient with pyelonephritis assessed as >3-log reduction in urinary bacterial titer after 8 hrs; assay type: functional, Urine; method in brief: as §2

SMILES	MIC (Escherichia coli [1]) [µg/mL]	MIC (Escherichia coli [2]) [µg/mL]	dose excreted at 8 h [3] [%]	urinary bactericidal titer (Staphylococcus aureus [5]) [reciprocal titer]	urinary bactericidal titer (Pseudomonas aeruginosa [6]) [reciprocal titer]	Time (Enterococcus faecalis [7]) [h]	urinary bactericidal titer (Pseudomonas aeruginosa [8]) [reciprocal titer]	urinary bactericidal titer (Staphylococcus aureus [9]) [reciprocal titer]	urinary bactericidal titer (Pseudomonas aeruginosa [10]) [reciprocal titer]	MIC [11] [µg/mL]	urinary bactericidal titer (Proteus mirabilis [12]) [reciprocal titer]	urinary bactericidal titer (Pseudomonas aeruginosa [13]) [reciprocal titer]	Time (Enterococcus faecalis [14]) [h]	urinary bactericidal titer (Staphylococcus aureus [15]) [reciprocal titer]	urinary bactericidal titer (Pseudomonas aeruginosa [16]) [reciprocal titer]	Time (Escherichia coli [17]) [h]	Time (Enterococcus faecalis [19]) [h]	urinary bactericidal titer (Enterococcus faecalis [20]) [reciprocal titer]	urinary bactericidal titer (Enterococcus faecalis [21]) [reciprocal titer]	urinary bactericidal titer (Escherichia coli [22]) [titer]	other results
C[C@@H](O)[C@H]1C(=O)N2C(C(=O)O)=C(S[C@@H]3CN[C@H](CNS(N)(=O)=O)C3)[C@H](C)[C@H]12 [DORIPENEM]	≤ 0.015	0.03 (≈ 0.0713 µM)	80	12	1024	48	1024	8	1280	> 32	1540	1540	32	8	6140	5120	32	192	128	32800	urinary bactericidal titer (Escherichia coli [4]): 32800; urinary bactericidal titer (Escherichia coli [18]): 32800; MIC (Escherichia coli [23]): 0.03 µg/mL (≈ 0.0713 µM); urinary bactericidal titer (Escherichia coli [24]): 32800 titer; urinary bactericidal titer (Pseudomonas aeruginosa [25]): 4096 reciprocal titer; MIC (Escherichia coli [26]): ≤ 0.015 µg/mL; MIC (Staphylococcus aureus [27]): 32 µg/mL (≈ 76.1 µM); urinary bactericidal titer (Pseudomonas aeruginosa [28]): 4096 reciprocal titer; urinary bactericidal titer (Pseudomonas aeruginosa [29]): 4096 reciprocal titer; urinary bactericidal titer (Proteus mirabilis [30]): 8192 reciprocal titer; dose excreted at 24 h [31]: 80%; MIC (Proteus mirabilis [32]): 0.03 µg/mL (≈ 0.0713 µM); MIC (Escherichia coli [33]): ≤ 0.015 µg/mL; urinary bactericidal titer (Staphylococcus aureus [34]): 1.5 reciprocal titer; urinary bactericidal titer (Pseudomonas aeruginosa [35]): 512 reciprocal titer; urinary bactericidal titer (Staphylococcus aureus [36]): 4 reciprocal titer
C[C@H]1COc2c(N3CCN(C)CC3)c(F)cc3c(=O)c(C(=O)O)cn1c23.C[C@H]1COc2c(N3CCN(C)CC3)c(F)cc3c(=O)c(C(=O)O)cn1c23.O [LEVOFLOXACIN]	8	> 8	80	4	2	16	16	8	0	8	0	8	6	2	1	0	16	16	32	48	Time (Escherichia coli [4]): 1 h; Time (Escherichia coli [18]): 192 h; MIC (Escherichia coli [23]): 8 µg/mL; urinary bactericidal titer (Escherichia coli [24]): 64 titer; urinary bactericidal titer (Pseudomonas aeruginosa [25]): 6 reciprocal titer; MIC (Escherichia coli [26]): 0.125 µg/mL; MIC (Staphylococcus aureus [27]): 4 µg/mL; urinary bactericidal titer (Pseudomonas aeruginosa [28]): 1 reciprocal titer; urinary bactericidal titer (Pseudomonas aeruginosa [29]): 2 reciprocal titer; urinary bactericidal titer (Proteus mirabilis [30]): 0 reciprocal titer; dose excreted at 24 h [31]: 80%; MIC (Proteus mirabilis [32]): > 8 µg/mL; MIC (Escherichia coli [33]): 4 µg/mL; urinary bactericidal titer (Staphylococcus aureus [34]): 2 reciprocal titer; urinary bactericidal titer (Pseudomonas aeruginosa [35]): 4 reciprocal titer; urinary bactericidal titer (Staphylococcus aureus [36]): 4 reciprocal titer
